Key:
HaCaT = assay: Cytotoxicity against human HaCaT cells assessed as reduction in cell viability after 48 hrs by MTT assay; type: cell-based
Procedure, shortened: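 HaCaT keratinocytes were exposed for 48 h at 37 °C under 5% CO2 to test agents dissolved in medium. Nine twofold serial dilutions ran from 500 down to 1.95. Cells were then rinsed with PBS (pH 7.4) and given MTT at 0.5 mg/mL in PBS for 10 min in the dark, then read at 595 nm. Survival is a percentage of control wells, averaged over 12 replicates. EC50 came from non-linear regression of dose-response curves.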

[1] = Dissociation constant, pKa of compound at pH 2 to 12 at 1 to 2 mg by potentiometric titration method; type: physicochemical
Procedure, shortened: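 Accurately weighed sample loaded into an automated Sirius T3 for pH-metric analysis, using automated acid-base titration. The pKa was computed from the titration data. The value is the mean of 3 titrations.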

[2] = Lipophilicity, log D of compound at pH 7.4; conditions: buffer
[3] = Prodrug activation in human PT37 cells assessed as intracellular cysteamine-CMQT formation at 20 uM incubated for 2 to 24 hrs by HPLC analysis; type: cell-based; conditions: pt37, 20 µM
Procedure, shortened: (§1)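 PT37 normal human proximal tubule cells were grown in DMEM/F12 with 2 mM L-glutamine, penicillin-streptomycin and 10% heat-inactivated FCS at 37 °C under 5% CO2. Confluent monolayers got […] test agent in medium at 37 °C for 0, 2, 6, 16 or 24 h. Cells were trypsin-harvested, lysed and centrifuged. Pellet protein was measured by Bradford against BSA standards. Supernatant thiols were reduced with NaBH4, derivatised with CMQT and analysed by HPLC with UV and fluorescence detection. Results are nmol/mg protein, n=3.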

physchem = conditions: octanol/water, pH 2
Serum = assay: Prodrug activation in fetal bovine serum containing medium assessed as cysteamine formation after 24 hrs by LC-MS analysis; design: species or system Bos taurus; conditions: cattle
Procedure, shortened: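 Prodrug was incubated in medium containing fetal bovine serum for up to 24 h. Hydrolysis and cysteamine release were monitored by LC-MS.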

[4] = Prodrug activation in human PT37 cells assessed as intracellular cysteamine-CMQT formation per mg protein at 20 uM after 6 hrs by HPLC analysis; type: cell-based; conditions: pt37, 6 h; procedure, shortened: as §1
[5] = Prodrug activation in human PT37 cells assessed as intracellular cysteamine-CMQT formation per mg protein at 20 uM after 24 hrs by HPLC analysis; type: cell-based; conditions: pt37, 24 h; procedure, shortened: as §1
[6] = Drug metabolism in water assessed as oxidation of cysteamine by measuring cysteamine-CMQT level at pH 4.66 at 0.01 M after 1 hr by HPLC-UV method; type: physicochemical; conditions: buffer, pH 4.66, 1 h
[7] = Drug metabolism in water assessed as oxidation of cysteamine by measuring cysteamine-CMQT level at pH 4.66 at 0.01 M after 3 hrs by HPLC-UV method; type: physicochemical; conditions: buffer, pH 4.66, 3 h
[8] = Prodrug activation in human PT37 cells assessed as intracellular cysteamine-CMQT formation at 20 uM after 2 hrs by HPLC analysis; type: cell-based; conditions: pt37, 2 h; procedure, shortened: as §1

Row | pKa [1] | logD [2] | Drug metabolism [3] | logP (physchem) | SMILES | EC50 (HaCaT; Homo sapiens, HaCaT, 48 h) | further results
1 | 8.85 | -0.37 | metabolite_detected | 1.09 | CCOC(=O)[C@@H](N)CCC(=O)NCCSC(=O)c1ccccc1.Cl | 331 µM | 
2 | 8.8 | -1.21 | metabolite_detected | 0.21 | CCCOC(=O)[C@@H](N)CCC(=O)NCCSC(C)=O.Cl | 548 µM | 
3 | 8.94 | -1.44 | metabolite_detected | 0.11 | CCOC(=O)[C@@H](N)CCC(=O)NCCSC(C)=O.Cl | 1730 µM | Drug metabolism (Serum): metabolite_notdetected
4 | 8.9 | -0.29 | metabolite_detected | 1.22 | CCOC(=O)[C@@H](N)CCC(=O)NCCSC(=O)C(C)(C)C.Cl | 228 µM | 
5 | 8.69 | -0.88 | metabolite_detected | 0.43 | CCCCOC(=O)[C@@H](N)CCC(=O)NCCSC(C)=O.Cl | 563 µM | 

Continued, molecule first:

Row | SMILES | pKa [1] | logD [2] | Drug metabolism [3] | logP (physchem) | EC50 (HaCaT; Homo sapiens, HaCaT, 48 h) | further results
6 | CCCCOC(=O)[C@@H](N)CCC(=O)NCCSC(=O)C(C)(C)C |  |  |  |  | 102 µM | 
7 | Cl.Cl.NCCS |  |  | metabolite_notdetected |  |  | 
8 | N[C@@H](CCC(=O)NCCS)C(=O)O |  |  |  |  |  | Drug metabolism (Serum): metabolite_notdetected
9 | CCCCOC(=O)[C@@H](N)CCC(=O)NCCSC(=O)c1ccccc1 |  |  |  |  | 97 µM | 
10 | CCCOC(=O)[C@@H](N)CCC(=O)NCCSC(=O)c1ccccc1 |  |  |  |  | 75 µM | 
11 | Cl.NCCS [CYSTEAMINE HYDROCHLORIDE] | 8.15 |  |  |  |  | EC50 (HaCaT; hacat): 309 µM; Drug metabolism [4]: 0.84 nmol/mg; Drug metabolism [5]: 0.22 nmol/mg; Drug metabolism [6]: 50%; Drug metabolism [7]: metabolite_notdetected; Drug metabolism [8]: metabolite_detected
12 | CCCOC(=O)[C@@H](N)CCC(=O)NCCSC(=O)C(C)(C)C |  |  |  |  | 152 µM | 

From ChEMBL document CHEMBL3763053, “Synthesis of diacylated γ-glutamyl-cysteamine prodrugs, and in vitro evaluation of their cytotoxicity and intracellular delivery of cysteamine” (Eur J Med Chem, 2016)
